Experiments:
[1] = Retention time of the compound in Sprague-Dawley rat bile treated with gambogic acid at 4 mg/kg, iv measured over 24 hrs by LC-DAD-MS/MS analysis; type: ADME, organism-based; design: dose 4 mg/kg, route intravenous; details: in vivo
Summary of the method: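 SD rats, n=4, bile-duct cannulated under chloral hydrate and allowed 1 h recovery. GA 4 mg/kg i.v.; bile collected on ice, pooled 0–24 h. C18 LC-DAD-MS/MS at 0.25 mL/min with acetonitrile gradient (38% to 80%) in 10 mM ammonium acetate, 40 °C, negative ESI.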

Liver microsome = experiment: Drug level in rat liver microsomes treated with gambogic acid at 50 uM preincubated for 10 mins followed by NADPH addition measured after 2 hrs in presence of GSH; type: ADME
Summary of the method: (§1)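 GA 50 μM in 1.0 mL 0.1 M PBS pH 7.4 with GSH 5.0 mM and NADPH 6.0 mM (final). Line 7 uses rat liver microsomes 1.0 mg/mL; line 2 omits microsomes. Preincubated 10 min at 37 °C, started with NADPH, run 2 h at 37 °C, duplicate. Quenched with ice-cold acetonitrile and dried. LC-MS/MS in negative ESI, isocratic 65% acetonitrile / 10 mM ammonium acetate.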

[2] = Drug level in PBS buffer treated with gambogic acid at 50 uM preincubated for 10 mins followed by NADPH addition measured after 2 hrs in presence of GSH and absence of liver microsomes; type: physicochemical; summary of the method: as §1

In the case of CC(C)=CCC[C@]1(C)C=Cc2c(O)c3c(c(CC=C(C)C)c2O1)O[C@]12C(C3=O)C(SC[C@H](NC(=O)CC[C@H](N)C(=O)O)C(=O)NCC(=O)O)[C@@H]3C[C@H]1C(C)(C)O[C@@]2(C/C=C(/C)C(=O)O)C3=O (stereo partly drawn), the Retention_time [1] is reported as 5.7 min, the Drug metabolism (Liver microsome) is reported as “metabolite_detected” and the Drug metabolism [2] is reported as “metabolite_detected”.
